The subject of assay [1] is Neuronal progenitor cell. Put plainly: Induction of neuronal differentiation in C57BL/6J mouse neuronal progenitor cells assessed as increase in Map2/beta actin mRNA level at 1 uM treated for every second day for 4 days by RT-PCR analysis relative to control. Format: functional, cell-based. The gist of the method:
(§1)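 C57BL/6J E14 mouse cerebral neural stem cells were cultured 24 h after seeding. They were then treated with 1 µM analogue or ethanol control for 4 days, dosed every second day. mRNA was extracted, and Map2, Gfap and β-actin were quantified by real-time PCR. Map2/β-actin or Gfap/β-actin ratios were normalized to the EtOH control (set at 1.0). Values are means of three independent experiments; significance by Dunnett's t-test.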

For assay [2], the system named is Neuronal progenitor cell. Put plainly: Induction of neuronal differentiation in C57BL/6J mouse neuronal progenitor cells assessed as expression of Gfap at 1 uM treated for every second day for 4 days measured after 48 hrs by DAPI-staining based immunofluorescence method. In kind it is functional. The gist of the method: (§2)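 Neural stem cells taken from embryonic day 14 cerebrum of C57BL/6J mice, dispersed with trypsin/DNase I at 37 °C, seeded and grown 1 day at 37 °C, 5% CO2. Medium replaced with 10% FCS DMEM (low glucose) containing 1 µM analogue; ethanol at 0.1% as control. After 48 h, cells permeabilized with 0.2% Triton X-100. Staining used anti-Map2 (CF594, red) and anti-Gfap (CF488A, green), each overnight at 4 °C, with DAPI nuclei, then fluorescence microscopy.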

Assay [3] concerns Neuronal progenitor cell. The experiment in a line: Induction of neuronal differentiation in C57BL/6J mouse neuronal progenitor cells assessed as increase in relative ratio of Map2/Gfap mRNA level at 1 uM treated for every second day for 4 days by RT-PCR analysis relative to control. Format: functional, cell-based. The gist of the method: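 E14 C57BL/6J mouse cerebral neural progenitor cells were treated with 1 µM analogue or ethanol every second day for 4 days. Map2 and Gfap mRNA (each relative to β-actin) were measured by real-time PCR. The Map2/Gfap ratio was calculated and normalized to the EtOH control (set at 1.0).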

The subject of assay [4] is Neuronal progenitor cell. Put plainly: Induction of neuronal differentiation in C57BL/6J mouse neuronal progenitor cells assessed as expression of Map2 at 1 uM treated for every second day for 4 days measured after 48 hrs by DAPI-staining based immunofluorescence method. Format: functional. Put shortly:
as §2

The nature of assay [5]: Induction of neuronal differentiation in C57BL/6J mouse neuronal progenitor cells assessed as fold increase in Map2/beta-actin mRNA level at 1 uM treated for every second day for 4 days by RT-PCR analysis relative to control. In kind it is functional, Neuronal progenitor cell. Put shortly: as §1
Assay [6] deals with Neuronal progenitor cell. The experiment in a line: Induction of neuronal differentiation in C57BL/6J mouse neuronal progenitor cells assessed as increase in Gfap/beta-actin mRNA level at 1 uM treated for every second day for 4 days by RT-PCR analysis relative to control. Format: functional, cell-based. Put shortly:
as §1

The source made the active and inactive calls. No cut-off for these calls is given here.

Turning to `CC1=C(C/C=C(\C)CC/C=C(\C)CC/C=C(\C)COc2ccccc2)C(=O)c2ccccc2C1=O`, the outcome in assay [1] was Active.
Consider `CC1=C(C/C=C(\C)CC/C=C(\C)CNc2ccc(F)cc2)C(=O)c2ccccc2C1=O`, for which the result in assay [2] was inactive. The result in assay [3] and in assay [4] was Active. For the same molecule, the fold change (FC) in assay [5] was > 2.
`CC1=C(C/C=C(\C)CC/C=C(\C)CNc2ccccc2)C(=O)c2ccccc2C1=O`: the outcome in assay [1] was Active.
For the molecule `CC(C)=CCC/C(C)=C/CC/C(C)=C/CC/C(C)=C/CC1=C(C)C(=O)c2ccccc2C1=O` [MENATETRENONE], the result in assay [6], in assay [2] and in assay [4] was Active. Also, the “fold change (FC)” value in assay [5] is >2.
`CC1=C(C/C=C(\C)CC/C=C(\C)CC/C=C(\C)COc2cccc(C)c2)C(=O)c2ccccc2C1=O`: the outcome in assay [2] was inactive. For the same molecule, the outcome in assay [3], in assay [4] and in assay [1] was Active.

The values above are taken from ChEMBL document CHEMBL4007436, “Synthesis of Novel Synthetic Vitamin K Analogues Prepared by Introduction of a Heteroatom and a Phenyl Group That Induce Highly Selective Neuronal Differentiation of Neuronal Progenitor Cells” (2017).
